Screening data (PubChem BioAssay)
Redox H2O2 prof: compounds producing H2O2 with reducing agent – biochemical, NIH compound library profiling, artefact control for MLSCN library redox annotation, primary screen; AID 878; activation, % at 10 µM; DTT-dependent redox cycling H2O2, phenol red/HRP absorbance; 100% = 100 µM peroxide control, 0% = buffer; actives 0.03% (n = 200,000);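 active = activation of at least 50% relative to the plate's high and low controls in the primary single-dose screen; inactive = activation below 50%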;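 note: compound incubated with DTT at 0.8 mM final as the reducing agent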
Lmaj promast: Leishmania major promastigote growth inhibition. Leishmania major promastigotes, resazurin fluorescence viability. inhibition, % at 10 µM. actives 9% (n = 200,000); in the data active = inhibition above about 50%;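 note: promastigotes grown with compound for 44 hours at 28 °C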
MPTP inh: permeability transition pore inhibition; isolated mouse mitochondria, Ca2+ swelling absorbance, 30 min; actives 1.4% (n = 360,000); inhibition, % at 10 µM;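 active = inhibition of 50% or more, scaled per plate between neutral and stimulator controls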;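 note: 0% = DMSO wells given calcium and 100% = 1 mM EGTA wells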
T cruzi inh: blocks replication of Trypanosoma cruzi. actives 1.4% (n = 300,000). T. cruzi beta-gal in NIH3T3, luminescence, 90 h. inhibition, % (concentration not given with the values);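 active = mean inhibition across valid replicates above about 55%, limit read from the data; inconclusive = mean below that limit but half or more replicates reach it; inactive = mean below it, under half of replicates reach it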;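 note: signal also drops with host cell toxicity which is not excluded here; 0% = plate median of DMSO wells and 100% = zero luminescence signal; higher percent means less beta-gal luminescence so fewer parasites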
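Test system: β-gal T. cruzi (Tulahuen C4) inside NIH/3T3 cells / Quantity: 5,000 cells/well / Measured by: luminescence from GalScreen with 0.05% NP40, read after 60 min / Medium: DMEM plus 2% FBS / Measure: parasite load inhibition, % / Reagent: Tulahuen C4 trypomastigotes, 5000/well / Schedule: co-culture of at least 90 h after 3 h attachment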
Hep lipid drop: hepatic lipid droplet formation modulation. inhibition, % at 6.5 µM. actives 0.4% (n = 240,000). AML12 mouse hepatocytes, oleate lipid droplets, BODIPY imaging;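 active = lipid droplet intensity inhibited by at least 50%, with more than 500 cells counted; inconclusive = wells with under 300 cells, treated as cytotoxic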
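Material: mouse AML12 hepatocyte cell line, fixed after treatment; Timing: compound with oleate, overnight; Technique: high-content imaging of BODIPY-stained droplets and DAPI nuclei; Probe or stimulus: oleate, 100 µM final; Dosing: compound at 6.5 µM only.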
Active calls of the source: *; u = inconclusive; x = not tested or not shown. This is one part of a sample in which hits are shown more often than they occur.

SMILES | Redox H2O2 prof | Lmaj promast | MPTP inh | T cruzi inh | Hep lipid drop
Cc1cccc(-n2cc(CN3CCN(Cc4nccn4C)CC3)c(-c3cccc(F)c3)n2)c1 | 1 | 90* | -1 | 35 | 1
COc1ccc(/C=N/Nc2nc(Nc3ccccc3)nc(N3CCCCC3)n2)cc1OC | -6 | 98* | 1 | 22 | x
CC/C(=N\NC(=O)c1ccc2c(c1)OCO2)C12CC3CC(CC(C3)C1)C2 | 0 | 99* | 1 | -8 | 13
Cn1c(=O)[nH]c(=O)c2c1[nH]c(=S)n2Cc1ccc(Cl)cc1 | x | x | -1 | -9 | x
O=C(Cn1cc2c(n1)CCCCC2)NC1CCN(Cc2ccccc2)CC1 | -2 | 83* | -1 | 16 | x
C=CCn1c(SCc2cc(C(C)=O)ccc2OCC)nc2ccccc2c1=O | 2 | 97* | 1 | 7 | -47
CC(=O)Nc1ccc(S(=O)(=O)N2CCCN(c3nc(C)cc(C)c3C#N)CC2)cc1 | x | x | 0 | 6 | 11
O=C1CCCc2oc3c(cc(NS(=O)(=O)c4ccc5c6c(cccc46)C(=O)N5)c4ccccc43)c21 | x | x | 3 | 30 | -2
CN(C)S(=O)(=O)Oc1ccsc1C(=O)Nc1cccc(Cl)c1Cl | 2 | -3 | 2 | 62* | x
COc1cccc(CC2(CO)CCCN(C/C=C/c3ccccc3OC)C2)c1 (stereo unspecified) | -1 | 41 | 5 | 63* | -25
O=C(CSCc1c(Cl)cccc1Cl)Nc1ccccc1C(=O)N1CCOCC1 | 0 | 52* | -2 | -3 | -8
C[C@@H](C(=O)N1CCN(C(=O)OC(C)(C)C)CC1)n1cc(CCCN=C(NC(=O)OC(C)(C)C)NC(=O)OC(C)(C)C)nn1 | 0 | -4 | -1 | 13 | 14
CCCC/C(=N\NC(=O)c1ccc(Br)o1)c1ccccc1 | 0 | 89* | -4 | 14 | 6
O=C(Nc1nccs1)c1ccc(-c2cccc([N+](=O)[O-])c2)o1 | -1 | 11 | -1 | 19 | 8
Cc1cccc(Cl)c1OCCCN1CCOCC1 | x | x | 0 | 7 | -8
O=S(=O)(c1cccs1)N1CCN(CC(O)COc2cccc(Br)c2)CC1 (stereo unspecified) | 0 | 98* | 12 | 9 | -3
Cc1ccc2c(c1)C1CN(C)CCC1N2S(=O)(=O)c1cccc(C(F)(F)F)c1 (stereo unspecified) | x | x | 0 | x | x
CCn1c(SCC(=O)NC2CCCc3ccccc32)nnc1-c1cccs1 (stereo unspecified) | -4 | 56* | 0 | 2 | x
CN(CCCN1CCOCC1)Cc1nc(-c2ccccc2)no1 | -1 | 78* | 1 | 12 | 1
CCOC(=O)C(NC(=O)c1ccccc1)(OCc1ccc(F)cc1)C(F)(F)F (stereo unspecified) | -1 | 5 | 3 | -13 | 43
Cc1onc(-c2c(F)cccc2Cl)c1C(=O)N(C)C1CCCCC1 | x | x | 0 | 3 | -24
Cc1ccc(C(CNC(=O)C(=O)Nc2ccc3c(c2)OCCO3)N2CCN(C)CC2)cc1 (stereo unspecified) | x | x | -1 | 9 | x
Cc1ccc(N2NC(C)(c3cccs3)NC2=S)cc1 (stereo unspecified) | -1 | 89* | 0 | 1 | -8
Cc1cc(N2CCOCC2)n2nc(C)c(-c3ccccc3)c2n1 | -1 | -3 | -1 | x | x
O=C1N/C(=N\N=C\c2ccccn2)SC1Cc1cccc(SC(F)F)c1 (stereo unspecified) | -1 | 17 | 1 | 69* | x
SMILES | Redox H2O2 prof | Lmaj promast | MPTP inh | T cruzi inh | Hep lipid drop
Cc1ccc(C)c(N2CCN(S(=O)(=O)c3cccc4cccnc34)CC2)c1 | -1 | 66* | -1 | -2 | 8
O=C(Nc1ccc(F)cc1)NC1CCN(Cc2ccccc2)CC1 | 0 | 55* | 1 | 60* | -24
Cc1cc2nc(-c3ccc(SCC(=O)N4CCc5ccccc54)nc3)[nH]c2cc1C | -9 | 86* | 9 | 44 | x
O=C1NC(=S)N(c2cccc(Cl)c2)C12CCCCC2 | 0 | 52* | 1 | 7 | -4
COc1ccc(/C=N\N=C2/SC(CC(=O)O)C(=O)N2c2ccc(O)cc2)cc1OC (stereo unspecified) | 0 | 56* | 0 | -15 | 6
Fc1ccccc1C(c1nnnn1C1CCCC1)N1CCN(Cc2ccccc2)CC1 (stereo unspecified) | 2 | 61* | 2 | 11 | -26
CSc1nc(-c2ccc(C)cc2)[nH]c1S(=O)(=O)c1ccccc1 | 3 | 56* | 1 | -1 | x
COc1ccc(-c2nc(-c3cccs3)c(-c3cccs3)[nH]2)cc1OC | 0 | 100* | -2 | 33 | 16
COc1cccc(-c2cnc(C(O)c3ccc(Cl)c(F)c3)[nH]2)c1 (stereo unspecified) | x | x | 3 | x | x
CCCn1nnc(NC(=O)c2ccc(-c3cccc(Cl)c3)o2)n1 | 0 | 77* | -2 | 6 | x
COc1ccc2cc(S(=O)(=O)NC3CC(C)(C)NC(C)(C)C3)ccc2c1 | x | x | 0 | 28 | -37
C/C(=N\Nc1nc2ccccc2[nH]1)c1ccc2c(c1)OCCO2 | -1 | 100* | -2 | 57* | 5
Cc1ccc(OCCN2CCN(c3nc(NCc4ccco4)c4ccccc4n3)CC2)cc1 | 0 | 99* | 6 | 70* | -27
CCOC(=O)C1(CC2CCCCO2)CCN(Cc2nccn2-c2cccc(C)c2)CC1 (stereo unspecified) | 0 | 53* | -2 | 4 | -28
O=C(CCc1ccc(Oc2cc([N+](=O)[O-])cc([N+](=O)[O-])c2)cc1)N1CCCCCC1 | 0 | 98* | 24 | 68* | 0
O=C(COc1ccc(Cl)cc1)NNC(=O)c1ccccc1C(=O)O | x | x | -1 | -12 | -7
CC(=O)c1cccc(NC(=O)C2Cc3c(-c4ccc5c(c4)OCO5)ccnc3O2)c1 (stereo unspecified) | x | x | 2 | x | x
Cc1ccc(S(=O)(=O)c2nc(N3CCOCC3)sc2Cl)cc1 | 0 | -6 | -2 | -2 | -6
CS(=O)(=O)N1CCC(Oc2ccccc2C(=O)NC(C2CC2)C2CC2)CC1 | 0 | 1 | -5 | -3 | 0
CCC(C)NCCCOc1cc(Cl)ccc1Cl (stereo unspecified) | -1 | 100* | 1 | 3 | -7
O=C(NCc1cccnc1)c1ccc(-c2ccccc2[N+](=O)[O-])o1 | 0 | -8 | 1 | 2 | -14
COc1cccc(/C=N/NC(=O)CSCC(=O)Nc2ccccc2)c1O | -2 | 99* | 0 | -5 | x
CCOc1ccc(S(=O)(=O)Nc2cccc(C(=O)N(C)Cc3cccc(OC)c3OC)c2)cc1 | x | x | 0 | 4 | -1
O=C(c1cnn(C(=O)CN2CCCC2=O)c1)c1ccccc1O | x | x | -1 | x | x
Cc1nc2c(ccc3nc(NC(=O)c4ccc5c(c4)OCCO5)sc32)s1 | 0 | 63* | 1 | 57* | x
Cc1c(C)n(Cc2ccc(F)cc2)c2ccc(C(=O)NCCCN3CCOCC3)cc12 | x | x | 0 | 16 | -6
